Results published in ChEMBL document CHEMBL1158140, “Abietane diterpenoids from Salvia pachyphylla and S. clevelandii with cytotoxic activity against human cancer cell lines” (2006).

Columns and labels:
Format in all cases: functional
T47D = assay: Cytotoxicity against human T47D cells after 48 hrs by SRB assay
Method in brief: (§1)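 RPMI 1640 with 5% heat-inactivated FCS and 2 mM L-glutamine, 37 °C, 5% CO2. Seeded per well at 6000 (SW1573, HBL-100), 7000 (A2780), 12 000 (WiDr) or 15 000 (T-47D). Triplicate, 1-100 µM from day 1 for 48 h; DMSO 0.25% v/v control. TCA-fixed, SRB OD 490 nm. Percentage growth from T0, T and control ODs gives GI50, mean ± SD of 3-5 experiments.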

A2780 = assay: Cytotoxicity against human A2780 cells after 48 hrs by SRB assay; conditions: A2780, 48 h; method in brief: as §1
HBL-100 = assay: Cytotoxicity against human HBL100 cells after 48 hrs by SRB assay; conditions: HBL-100, 48 h; method in brief: as §1
SW1573 = assay: Cytotoxicity against human SW1573 cells after 48 hrs by SRB assay; conditions: SW1573, 48 h; method in brief: as §1
WiDr = assay: Cytotoxicity against human WiDr cells after 48 hrs by SRB assay; method in brief: as §1

SMILES | GI50 (T47D) | GI50 (A2780) | GI50 (HBL-100) | GI50 (SW1573) | GI50 (WiDr)
COc1cc2c(cc1C(C)C)C(=O)C=C1C(C)(C)CCC[C@@]12C | 33 µM | 16 µM | 16 µM | 18 µM | 29 µM
CC(C)C1=C[C@]2(O)CC[C@H]3C(C)(C)CCC[C@]3(C)C2=CC1=O | 82 µM | 19 µM | 26 µM | 29 µM | 83 µM
CC(C)c1cc2c(c(O)c1O)[C@@]13CCCC(C)(C)[C@@H]1C[C@@H]2OC3 | 32 µM | 5.4 µM | 4.6 µM | 22 µM | 32 µM
CC(C)C1=C[C@@]23CC[C@H]4C(C)(C)CCC[C@]4(CO2)C3=C(O)C1=O [PACHYPHYLLONE] | 32 µM | 14 µM | 22 µM | 23 µM | 36 µM
CC(C)c1cc(C=O)c2c(c1O)OC(=O)[C@@]21CCCC(C)(C)[C@@H]1C=O [ROSMADIAL] | 48 µM | 36 µM | 26 µM | 32 µM | 59 µM
CC(C)c1cc2c(c(O)c1O)[C@@]13CCCC(C)(C)[C@@H]1[C@@H](O)[C@@H]2OC3=O [ISOROSMANOL] | > 100 µM | 19 µM | 17 µM | 23 µM | > 100 µM
CC(CO)c1cc2c(c(O)c1O)[C@@]13CCCC(C)(C)[C@@H]1C[C@@H]2OC3=O (stereo not given in full) | 35 µM | 3.6 µM | 3.6 µM | 9 µM | 28 µM
CC(C)c1cc2c(c(O)c1O)[C@@]13CCCC(C)(C)[C@@H]1C[C@@H]2OC3=O [CARNOSOL] | 24 µM | 3.6 µM | 3.9 µM | 10 µM | 26 µM
